ChEMBL document CHEMBL1129642, “Design, synthesis, and evaluation of 2 beta-alkenyl penam sulfone acids as inhibitors of beta-lactamases” (J Med Chem, 1996)
pIC50: −log10 of the molar value.

Tests used:
Bacillus licheniformis = test: Compound was tested for inhibition of Bacillus licheniformis 749/C, class A of beta-Lactamases.; type: functional, organism-based
Beta-lactamase OXA-1 = Beta-lactamase OXA-1 (Escherichia coli, UniProt P13661); test: Compound was tested for inhibition of Beta-lactamase from OXA-1
Beta-lactamase OXA-1, sequence (P13661 whole entry): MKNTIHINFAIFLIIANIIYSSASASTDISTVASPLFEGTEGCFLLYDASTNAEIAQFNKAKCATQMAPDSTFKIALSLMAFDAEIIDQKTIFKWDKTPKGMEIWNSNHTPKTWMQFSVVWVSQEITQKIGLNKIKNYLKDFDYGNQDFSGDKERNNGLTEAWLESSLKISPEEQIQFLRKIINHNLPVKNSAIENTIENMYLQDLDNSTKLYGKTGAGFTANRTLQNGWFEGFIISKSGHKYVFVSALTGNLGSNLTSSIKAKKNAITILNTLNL

Beta-lactamase pse-1 = Beta-lactamase pse-1 (Escherichia coli, UniProt Q2V0Y6); test: Compound was tested for inhibition of Beta-lactamase from PSE-1
Beta-lactamase pse-1, sequence (Q2V0Y6 whole entry): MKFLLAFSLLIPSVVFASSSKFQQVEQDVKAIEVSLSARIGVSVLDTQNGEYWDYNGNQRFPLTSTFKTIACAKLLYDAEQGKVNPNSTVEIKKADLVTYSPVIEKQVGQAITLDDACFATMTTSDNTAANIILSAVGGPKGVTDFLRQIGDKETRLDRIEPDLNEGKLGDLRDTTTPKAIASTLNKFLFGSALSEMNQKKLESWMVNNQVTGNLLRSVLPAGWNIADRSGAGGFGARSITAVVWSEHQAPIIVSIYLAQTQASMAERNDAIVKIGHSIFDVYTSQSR

Beta-lactamase TEM [1] = target: T1, Beta-lactamase TEM (Escherichia coli, UniProt P62593); test: Compound was tested for inhibition of Beta-lactamase from RTEM-1
T1 sequence (P62593 whole entry): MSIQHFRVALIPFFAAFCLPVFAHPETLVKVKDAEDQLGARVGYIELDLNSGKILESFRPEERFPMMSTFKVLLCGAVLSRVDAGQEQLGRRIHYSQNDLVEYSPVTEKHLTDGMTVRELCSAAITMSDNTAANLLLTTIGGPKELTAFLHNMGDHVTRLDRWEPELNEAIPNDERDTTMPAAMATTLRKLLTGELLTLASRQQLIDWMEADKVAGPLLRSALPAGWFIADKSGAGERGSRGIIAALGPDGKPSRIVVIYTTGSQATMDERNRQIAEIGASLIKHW

Beta-lactamase TEM [2] = target: T1, Beta-lactamase TEM; test: Compound was tested for inhibition of Beta-lactamase from RTEM-2
Beta-lactamase SHV-1 = Beta-lactamase SHV-1 (Escherichia coli, UniProt P0AD63); test: Compound was tested for inhibition of Beta-lactamase from SHV-2
Beta-lactamase SHV-1, sequence (P0AD63 22-286 limits assumed): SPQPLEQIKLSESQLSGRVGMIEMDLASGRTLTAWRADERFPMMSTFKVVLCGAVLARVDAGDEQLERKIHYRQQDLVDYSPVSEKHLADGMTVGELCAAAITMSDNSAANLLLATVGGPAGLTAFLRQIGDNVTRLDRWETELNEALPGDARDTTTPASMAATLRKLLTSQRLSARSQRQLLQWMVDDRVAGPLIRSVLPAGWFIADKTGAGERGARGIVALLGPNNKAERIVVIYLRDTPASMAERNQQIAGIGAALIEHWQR

Beta-lactamase [3] = target: T2, Beta-lactamase (Bacillus licheniformis, UniProt P00808); test: Compound was tested for inhibition of Beta-lactamase from Bacillus licheniformis 749/C
T2 sequence (P00808 whole entry): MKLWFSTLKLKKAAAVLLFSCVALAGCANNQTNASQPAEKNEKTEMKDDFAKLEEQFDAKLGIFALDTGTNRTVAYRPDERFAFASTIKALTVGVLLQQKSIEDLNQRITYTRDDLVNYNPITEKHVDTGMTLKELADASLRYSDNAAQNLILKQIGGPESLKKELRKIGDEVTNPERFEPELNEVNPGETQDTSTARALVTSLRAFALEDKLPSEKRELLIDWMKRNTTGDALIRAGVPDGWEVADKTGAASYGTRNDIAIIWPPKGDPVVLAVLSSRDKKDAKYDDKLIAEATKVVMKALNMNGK

[4] = target: Metallo-beta-lactamase type 2 (Bacteroides fragilis, UniProt P25910); test: Compound was tested for inhibition of Beta-lactamase from Bacteroides fragilis BF 101
Metallo-beta-lactamase type 2, sequence (P25910 whole entry): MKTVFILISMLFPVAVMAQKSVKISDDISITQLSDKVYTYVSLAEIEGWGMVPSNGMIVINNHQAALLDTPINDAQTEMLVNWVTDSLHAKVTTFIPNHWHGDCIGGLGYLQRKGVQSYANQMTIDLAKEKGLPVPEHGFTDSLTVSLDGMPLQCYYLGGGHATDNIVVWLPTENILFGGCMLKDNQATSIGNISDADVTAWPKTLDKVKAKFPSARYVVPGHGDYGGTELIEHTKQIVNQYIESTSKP

Beta-lactamase [5] = target: T3, Beta-lactamase (Pseudomonas aeruginosa (strain ATCC 15692 / PAO1 / 1C / PRS 101 / LMG12228), UniProt P24735); test: Compound was tested for inhibition of Beta-lactamase from Pseudomonas aeruginosa GN10362
T3 sequence (P24735 whole entry): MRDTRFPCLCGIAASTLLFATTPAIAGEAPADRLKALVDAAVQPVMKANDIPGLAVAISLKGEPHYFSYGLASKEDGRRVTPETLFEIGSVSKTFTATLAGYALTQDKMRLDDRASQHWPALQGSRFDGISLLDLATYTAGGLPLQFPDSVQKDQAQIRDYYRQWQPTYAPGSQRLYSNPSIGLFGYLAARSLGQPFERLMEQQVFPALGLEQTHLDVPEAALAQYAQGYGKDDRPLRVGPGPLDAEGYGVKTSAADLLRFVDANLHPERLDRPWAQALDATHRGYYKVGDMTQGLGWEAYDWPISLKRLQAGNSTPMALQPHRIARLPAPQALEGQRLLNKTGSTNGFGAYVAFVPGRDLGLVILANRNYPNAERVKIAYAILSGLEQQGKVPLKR

Beta-lactamase [6] = target: T3, Beta-lactamase; test: Compound was tested for inhibition of Beta-lactamase from Pseudomonas aeruginosa MK-1184
Citrobacter freundii [7] = test: Compound was tested for inhibition of Citrobacter freundii 1928 in combination with Ceftriaxone (expressed in MIC).; type: functional, organism-based
Citrobacter freundii [8] = test: Compound was tested for the half saturation constant derived from concentration dependence studies in Citrobacter freundii; type: functional
Procedure, shortened: (§1)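 Purified β-lactamases (C. freundii 1928, E. coli SNO3, TEM-3, SHV-2) reacted with inhibitor. K_S is the half-saturation constant for forming the acyl-enzyme complex, taken from the concentration dependence of that reaction. It was obtained together with the acylation rate k_on and the acyl-enzyme breakdown rate k_off, using previously published kinetic methods.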

Escherichia coli [9] = test: Compound was tested for the half saturation constant derived from concentration dependence studies in Escherichia coli SHV-2.; type: functional; procedure, shortened: as §1
Enterobacter cloacae [10] = test: Compound was tested for inhibition of Ent. cloacae 908R in combination with Ceftriaxone (expressed in MIC).; type: functional, organism-based
Procedure, shortened: (§2)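 MICs determined by serial 2-fold dilution in Mueller-Hinton broth with an inoculum of approximately 10⁵ cfu/mL. The test compound was combined with ceftriaxone.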

Escherichia coli [11] = test: Compound was tested for the half saturation constant derived from concentration dependence studies in Escherichia coli SNO3.; type: functional; procedure, shortened: as §1
Escherichia coli [12] = test: Compound was tested for the half saturation constant derived from concentration dependence studies in Escherichia coli TEM-3.; type: functional; procedure, shortened: as §1
[13] = target: Penicillin-binding protein 2b (Staphylococcus aureus, UniProt Q9XDB3); test: Compound was tested for inhibition of Penicillin-binding protein 3 from Staphylococcus aureus (Schoch).
Procedure, shortened: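 Competition for penicillin binding measured on S. aureus Schoch membrane fragments with 14C-labelled benzylpenicillin as the probe. The value is the IC50 (µM) for the PBP 3 band.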

[14] = target: PBP3 from Escherichia coli (K-12) (Escherichia coli, UniProt P0AD68); test: Compound was tested for inhibition of Penicillin-binding protein 3 from Escherichia coli.
PBP3 from Escherichia coli (K-12), sequence (P0AD68 whole entry, looked up): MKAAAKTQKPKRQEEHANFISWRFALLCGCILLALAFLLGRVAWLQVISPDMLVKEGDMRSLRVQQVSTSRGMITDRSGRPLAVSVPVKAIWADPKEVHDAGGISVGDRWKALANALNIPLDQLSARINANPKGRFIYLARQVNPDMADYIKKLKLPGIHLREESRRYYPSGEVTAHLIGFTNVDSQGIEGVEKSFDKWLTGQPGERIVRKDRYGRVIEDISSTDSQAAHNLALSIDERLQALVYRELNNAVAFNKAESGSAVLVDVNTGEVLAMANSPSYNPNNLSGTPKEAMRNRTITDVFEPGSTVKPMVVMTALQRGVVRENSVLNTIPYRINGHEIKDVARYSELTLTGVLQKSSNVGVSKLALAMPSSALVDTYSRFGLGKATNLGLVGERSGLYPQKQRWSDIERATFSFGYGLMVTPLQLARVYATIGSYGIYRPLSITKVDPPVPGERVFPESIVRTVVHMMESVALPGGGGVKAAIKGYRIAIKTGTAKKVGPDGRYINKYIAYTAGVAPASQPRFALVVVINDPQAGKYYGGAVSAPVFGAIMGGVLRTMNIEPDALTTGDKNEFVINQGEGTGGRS

Pseudomonas aeruginosa [15] = test: Compound was tested for inhibition of Pseudomonas aeruginosa 18SH in combination with Ceftriaxone (expressed in MIC).; type: functional, organism-based; procedure, shortened: as §2
Beta-lactamase L1 = Beta-lactamase L1 (Stenotrophomonas maltophilia, UniProt P52700); test: Compound was tested for inhibition of Beta-lactamase from Xanthomonas maltophila 328
Beta-lactamase L1, sequence (P52700 whole entry): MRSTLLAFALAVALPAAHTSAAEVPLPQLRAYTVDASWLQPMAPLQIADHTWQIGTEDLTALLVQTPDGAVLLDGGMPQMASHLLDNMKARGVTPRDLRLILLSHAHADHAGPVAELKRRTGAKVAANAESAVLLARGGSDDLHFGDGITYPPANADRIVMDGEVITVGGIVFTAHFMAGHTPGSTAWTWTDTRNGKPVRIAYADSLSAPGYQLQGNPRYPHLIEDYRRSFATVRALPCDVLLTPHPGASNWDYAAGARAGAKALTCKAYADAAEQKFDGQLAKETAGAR

Beta-lactamase [16] = target: Beta-lactamase (Staphylococcus aureus, UniProt P00807); test: Compound was tested for inhibition of Beta-lactamase from Staphylococcus aureus PCI
Beta-lactamase [17] = target: Beta-lactamase (Escherichia coli K-12, UniProt P00811); test: Compound was tested for inhibition of Escherichia coli AmpC, class C of Beta-lactamase
Beta-lactamase (Escherichia coli K-12, UniProt P00811), sequence (P00811 whole entry): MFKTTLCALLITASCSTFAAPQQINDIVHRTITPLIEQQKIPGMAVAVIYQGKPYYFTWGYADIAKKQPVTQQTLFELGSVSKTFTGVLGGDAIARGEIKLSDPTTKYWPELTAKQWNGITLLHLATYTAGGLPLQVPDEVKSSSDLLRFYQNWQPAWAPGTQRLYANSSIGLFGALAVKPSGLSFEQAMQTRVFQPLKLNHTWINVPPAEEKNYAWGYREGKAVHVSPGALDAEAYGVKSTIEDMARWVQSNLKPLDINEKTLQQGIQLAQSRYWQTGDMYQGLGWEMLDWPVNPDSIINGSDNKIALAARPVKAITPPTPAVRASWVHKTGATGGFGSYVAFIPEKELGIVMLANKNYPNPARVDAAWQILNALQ

Beta-lactamase [18] = target: T2, Beta-lactamase; test: Compound was tested for inhibition of Bacillus licheniformis 749/C, class A of Beta-lactamase
Beta-lactamase [19] = target: T3, Beta-lactamase; test: Compound was tested for inhibition of Pseudomonas aeruginosa 18SH, class C of Beta-lactamase
Beta-lactamase [20] = target: Beta-lactamase (Citrobacter freundii, UniProt P05193); test: Compound was tested for inhibition of Citrobacter freundii 1928, class C of Beta-lactamase
Beta-lactamase (Citrobacter freundii, UniProt P05193), sequence (P05193 whole entry): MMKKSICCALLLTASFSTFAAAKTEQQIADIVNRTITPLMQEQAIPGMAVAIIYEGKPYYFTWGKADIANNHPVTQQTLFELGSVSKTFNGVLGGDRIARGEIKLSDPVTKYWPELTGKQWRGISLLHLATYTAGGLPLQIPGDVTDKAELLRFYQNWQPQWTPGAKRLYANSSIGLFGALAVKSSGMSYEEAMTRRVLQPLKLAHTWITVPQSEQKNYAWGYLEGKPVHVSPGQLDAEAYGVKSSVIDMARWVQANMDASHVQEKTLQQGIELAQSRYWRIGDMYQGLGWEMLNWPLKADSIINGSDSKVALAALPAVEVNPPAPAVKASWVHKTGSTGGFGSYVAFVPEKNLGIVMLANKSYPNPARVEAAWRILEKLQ

[21] = target: Penicillin-binding protein 4 (Staphylococcus aureus, UniProt P72355); test: Compound was tested for inhibition of Penicillin-binding protein 4 from Staphylococcus aureus (Schoch).
[22] = target: T4, Penicillin-binding protein 1B (Escherichia coli K-12, UniProt P02919); test: Compound was tested for inhibition of Penicillin-binding protein 1b from Escherichia coli.
T4 sequence (P02919 whole entry): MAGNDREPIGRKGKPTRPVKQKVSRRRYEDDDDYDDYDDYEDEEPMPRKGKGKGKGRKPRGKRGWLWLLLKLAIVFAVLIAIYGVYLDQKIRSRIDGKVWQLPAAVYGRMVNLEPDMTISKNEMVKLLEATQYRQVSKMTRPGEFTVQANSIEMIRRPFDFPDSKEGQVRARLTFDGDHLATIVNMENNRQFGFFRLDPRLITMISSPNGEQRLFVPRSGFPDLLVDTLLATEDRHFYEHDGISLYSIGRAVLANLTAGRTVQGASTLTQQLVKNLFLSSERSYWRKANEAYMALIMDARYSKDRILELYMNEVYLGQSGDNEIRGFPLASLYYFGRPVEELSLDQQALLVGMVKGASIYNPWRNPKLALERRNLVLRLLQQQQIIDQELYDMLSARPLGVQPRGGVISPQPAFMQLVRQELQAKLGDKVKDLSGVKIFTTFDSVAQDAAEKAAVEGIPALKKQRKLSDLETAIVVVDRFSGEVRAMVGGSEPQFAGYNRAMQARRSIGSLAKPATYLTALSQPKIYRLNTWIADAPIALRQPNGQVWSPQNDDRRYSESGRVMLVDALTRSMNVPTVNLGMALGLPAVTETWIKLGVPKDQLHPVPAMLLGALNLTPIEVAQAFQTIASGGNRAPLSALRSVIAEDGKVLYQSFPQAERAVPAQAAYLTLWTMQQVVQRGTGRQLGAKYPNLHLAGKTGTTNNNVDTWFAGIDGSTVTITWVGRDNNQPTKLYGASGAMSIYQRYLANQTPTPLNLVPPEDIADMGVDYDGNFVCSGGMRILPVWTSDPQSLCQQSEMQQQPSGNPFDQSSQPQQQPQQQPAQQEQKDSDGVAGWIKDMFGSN
Procedure, shortened: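 Penicillin binding was assayed on membrane fragments from E. coli W3110 or S. aureus Schoch, using ¹⁴C-labeled benzylpenicillin as the probe. IC₅₀ values are reported in µM.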

[23] = target: Peptidoglycan D,D-transpeptidase MrdA (Escherichia coli K-12, UniProt P0AD65); test: Compound was tested for inhibition of Penicillin-binding protein 2 from Escherichia coli.
Peptidoglycan D,D-transpeptidase MrdA, sequence (P0AD65 whole entry): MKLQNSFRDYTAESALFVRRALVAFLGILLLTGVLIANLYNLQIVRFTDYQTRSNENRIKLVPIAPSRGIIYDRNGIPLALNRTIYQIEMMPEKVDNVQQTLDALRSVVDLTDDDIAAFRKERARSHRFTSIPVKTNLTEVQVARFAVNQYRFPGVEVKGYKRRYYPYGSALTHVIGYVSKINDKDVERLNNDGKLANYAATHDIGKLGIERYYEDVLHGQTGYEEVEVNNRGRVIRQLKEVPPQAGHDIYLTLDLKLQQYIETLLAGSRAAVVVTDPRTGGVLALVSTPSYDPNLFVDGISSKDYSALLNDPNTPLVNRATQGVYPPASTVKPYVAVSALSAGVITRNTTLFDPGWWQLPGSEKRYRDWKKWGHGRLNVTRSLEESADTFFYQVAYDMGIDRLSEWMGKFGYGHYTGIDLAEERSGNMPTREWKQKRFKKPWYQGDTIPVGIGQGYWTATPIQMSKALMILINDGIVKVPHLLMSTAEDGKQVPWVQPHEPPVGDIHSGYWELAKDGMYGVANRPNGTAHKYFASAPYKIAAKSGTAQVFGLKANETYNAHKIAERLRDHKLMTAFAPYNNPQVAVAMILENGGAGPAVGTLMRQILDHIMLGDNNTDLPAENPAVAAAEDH

[24] = Compound was tested for inhibition of Penicillin-binding protein 1 from Staphylococcus aureus (Schoch).
[25] = (§3) Compound was tested for inhibition of TEM-1, class A of beta-lactamases.; design: species or system Escherichia coli
[26] = (§4) Compound was tested for inhibition of TEM-3, class A of beta-lactamases.; design: species or system Escherichia coli
[27] = Compound was tested for inhibition of pTEM-3 from Escherichia coli in combination with Ceftriaxone (expressed in MIC).; procedure, shortened: as §2
[28] = Compound was tested for inhibition of pTEM-4 from Escherichia coli in combination with Ceftriaxone (not active).; procedure, shortened: as §2
Citrobacter freundii [29] = test: Compound was tested for inhibition of Citrobacter freundii 1928 in combination with Ceftriaxone; type: functional; procedure, shortened: as §2
Enterobacter cloacae [30] = test: (§5) Compound was tested for inhibition of Ent. cloacae 908R in combination with Ceftriaxone; type: functional; procedure, shortened: as §2
[31] = Compound was tested for inhibition of Penicillin-binding protein 2x from Streptococcus pneumoniae
Procedure, shortened: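 S. pneumoniae PBP 2x was assayed as recombinant soluble protein. IC₅₀ values are reported in µM.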

Pseudomonas aeruginosa [32] = test: Compound was tested for inhibition of Pseudomonas aeruginosa 18SH in combination with Ceftriaxone; type: functional; procedure, shortened: as §2
Escherichia coli [33] = test: (§6) Compound was tested for inhibition of pTEM-3 from Escherichia coli in combination with Ceftriaxone; procedure, shortened: as §2
Escherichia coli [34] = test: (§7) Compound was tested for inhibition of pTEM-4 from Escherichia coli in combination with Ceftriaxone; procedure, shortened: as §2
Enterobacter cloacae [35] = test: as §5; type: functional, organism-based; procedure, shortened: as §2
[36] = as §4; type: functional, Escherichia coli
[37] = as §6; type: functional; procedure, shortened: as §2
[38] = as §7; type: functional; procedure, shortened: as §2
[39] = as §3; type: functional, Escherichia coli

SMILES | pIC50 (Bacillus licheniformis) | MIC (Enterobacter cloacae [10]) | MIC (Pseudomonas aeruginosa [15]) | pIC50 (Beta-lactamase [17]) | pIC50 (Beta-lactamase [18]) | pIC50 (Beta-lactamase [19]) | pIC50 (Beta-lactamase [20]) | pIC50 [22] | pIC50 [25] | pIC50 [26] | MIC (Citrobacter freundii [29]) | MIC (Enterobacter cloacae [30]) | pIC50 [31] | MIC (Pseudomonas aeruginosa [32]) | MIC (Escherichia coli [33]) | MIC (Escherichia coli [34]) | other results
C[C@]1(C=CC#N)[C@H](C(=O)O)N2C(=O)C[C@H]2S1(=O)=O [Ro-481220] | 6.49 | 1 µg/mL | 4 µg/mL | – | – | – | – | – | – | – | – | – | – | – | – | – | pIC50 (Beta-lactamase OXA-1): 7.00; pIC50 (Beta-lactamase pse-1): 7.05; pIC50 (Beta-lactamase TEM [1]): 5.97; pIC50 (Beta-lactamase TEM [2]): 6.01; pIC50 (Beta-lactamase SHV-1): 6.27; pIC50 (Beta-lactamase [3]): 6.49; pIC50 [4]: 3.70; pIC50 (Beta-lactamase [5]): 6.07; pIC50 (Beta-lactamase [6]): 5.71; MIC (Citrobacter freundii [7]): 1 µg/mL; Ks (Citrobacter freundii [8]): 125 µM; Ks (Escherichia coli [9]): 2.3 µM; Ks (Escherichia coli [11]): 377 µM; Ks (Escherichia coli [12]): 0.56 µM; pIC50 [13]: 3.77; pIC50 [14]: < 3.47; pIC50 (Beta-lactamase L1): 4.62; pIC50 (Beta-lactamase [16]): 6.60
C[C@]1(/C=C/C[n+]2ccccc2)[C@H](C(=O)O)N2C(=O)C[C@H]2S1(=O)=O | – | 8 µg/mL | > 16 µg/mL | 3.48 | 5.74 | 4.12 | 4.80 | < 2.00 | 5.44 | 6.85 | – | – | – | – | – | – | pIC50 [21]: 4.82; pIC50 [23]: 3.53; pIC50 [24]: 4.82; MIC [27]: 0.25 µg/mL; MIC [28]: 0.5 µg/mL
C[C@]1(/C=C/COC(N)=O)[C@H](C(=O)O)N2C(=O)C[C@H]2S1(=O)=O | 5.19 | – | – | – | – | – | – | – | – | – | 4 µg/mL | – | – | 8 µg/mL | – | – | MIC (Enterobacter cloacae [35]): 8 µg/mL; pIC50 [36]: 6.12; MIC [37]: 1 µg/mL; MIC [38]: 4 µg/mL; pIC50 [39]: 5.04
C[C@]1(/C=C\C#N)[C@H](C(=O)O)N2C(=O)C[C@H]2S1(=O)=O | 6.49 | 4 µg/mL | 16 µg/mL | – | – | – | – | – | – | – | – | – | – | – | – | – | MIC (Citrobacter freundii [7]): 2 µg/mL
C[C@]1(/C=C/c2cncs2)[C@H](C(=O)O)N2C(=O)C[C@H]2S1(=O)=O | – | – | – | 4.35 | 5.27 | 6.27 | 5.89 | < 2.00 | 5.07 | 6.80 | 8 µg/mL | > 16 µg/mL | 4.30 | 16 µg/mL | 1 µg/mL | 4 µg/mL | –

Further lines, with some results ahead:

pIC50 (Bacillus licheniformis) | MIC (Enterobacter cloacae [10]) | MIC (Pseudomonas aeruginosa [15]) | pIC50 (Beta-lactamase [17]) | pIC50 (Beta-lactamase [18]) | pIC50 (Beta-lactamase [19]) | pIC50 (Beta-lactamase [20]) | pIC50 [22] | pIC50 [25] | pIC50 [26] | MIC (Citrobacter freundii [29]) | MIC (Enterobacter cloacae [30]) | pIC50 [31] | MIC (Pseudomonas aeruginosa [32]) | MIC (Escherichia coli [33]) | MIC (Escherichia coli [34]) | SMILES | other results
– | – | – | 4.34 | 5.64 | 4.82 | 6.00 | < 2.00 | 4.72 | 7.04 | 8 µg/mL | 32 µg/mL | 5.35 | > 16 µg/mL | 1 µg/mL | 4 µg/mL | C[C@]1(/C=C\c2ccccn2)[C@H](C(=O)[O-])N2C(=O)C[C@H]2S1(=O)=O.[Na+] | pIC50 [21]: 4.82; pIC50 [24]: 4.82
– | – | – | 5.57 | 6.27 | 5.05 | 6.39 | < 2.00 | 4.89 | 7.27 | 16 µg/mL | 16 µg/mL | 5.32 | > 16 µg/mL | 0.5 µg/mL | 4 µg/mL | C[C@]1(/C=C\c2cncs2)[C@H](C(=O)[O-])N2C(=O)C[C@H]2S1(=O)=O.[Na+] | –
5.36 | – | – | – | – | – | – | – | – | – | 8 µg/mL | 16 µg/mL | – | > 16 µg/mL | – | – | CON(C)C(=O)/C=C\[C@@]1(C)[C@H](C(=O)[O-])N2C(=O)C[C@H]2S1(=O)=O.[Na+] | pIC50 [36]: 6.74; MIC [37]: 0.5 µg/mL; MIC [38]: 2 µg/mL; pIC50 [39]: 4.92
